Measurements from different studies.
Lines come from different studies, so protocols differ.
Target: Proto-oncogene tyrosine-protein kinase ROS (ROS1, Homo sapiens, UniProt P08922)

With `C=CC(=O)Nc1cc(Nc2nccc(Nc3cc(Cl)c(F)cc3C(C)(C)O)n2)c(OC)cc1N1CC[C@@H](N(C)C)C1` the inhibition was 51% (enzyme activity; inhibitor; 1 µM).
The remaining binding of `CCC(=O)N[C@@H]1CC[C@H](C(=O)N(C)c2ccc(-c3nc4ccccc4o3)cc2)C1` is reported as 100% (cell-free assay; competition with immobilised ligand; 1 µM).
For `C[S+]([O-])c1ccc(-c2nc(-c3ccncc3)c(-c3ccc(F)cc3)[nH]2)cc1` (stereo not drawn), the remaining signal was 94.4% (cell-free assay; 0.5 µM).
For `COc1cc(Cl)c(C(=O)N[C@@H](CN[C@H]2CC[C@@H](N)CC2)Cc2ccc(C#N)cc2)cc1-c1ccc(CN[C@H](C)c2ccc(C)cc2)o1`, the remaining activity was 137% (enzyme activity; inhibitor; 1 µM).
With `O=C(N[C@H]1CCCCC/C=C\C2C[C@@]2(C(=O)O)NC(=O)[C@@H]2C[C@@H](Oc3ccncc3)CN2C1=O)OC1CCCC1` (stereo partly drawn) the remaining binding was 92% (cell-free assay; competition with immobilised ligand; 1 µM).
The remaining signal of `COc1cc2c(Nc3ccc(Br)cc3F)ncnc2cc1OCC1CCN(C)CC1` is reported as 76.5% (cell-free assay; 0.5 µM).
With `Nc1ncnc2occ(-c3ccc(NC(=O)Nc4cc(C(F)(F)F)ccc4F)cc3)c12` the remaining signal was 4.9% (cell-free assay; 20 µM).
With `COc1cc2ncnc(Nc3ccc(Oc4ccccc4)c(C)c3C)c2cc1OC` the inhibition was -2% (enzyme activity; inhibitor; 1 µM).
With `CC(C)(O)[C@H]1CC[C@H](Nc2ccc3ncc(-c4cccc(C(F)(F)F)c4)n3n2)CC1` the remaining activity was 25.1% (enzyme activity; inhibitor; 1 µM).
For `CCCOc1ccc(OC)c(F)c1C(=O)c1ccc(C(=O)N[C@@H]2CNC[C@H]2NC(=O)c2ccc3[nH]ncc3c2)cc1`, the remaining activity was 105% (enzyme activity; inhibitor; 10 µM).
With `CNC(=O)Nc1ccc2c(c1)[C@@]1(CC2)OC(=O)N(CC(=O)N(Cc2ccc(F)cc2)[C@@H](C)C(F)(F)F)C1=O` the remaining binding was 87% (cell-free assay; competition with immobilised ligand; 1 µM).
With `CCN(CC)CCNC(=O)c1c(C)[nH]c(/C=C2\C(=O)Nc3ccc(F)cc32)c1C` the inhibition was 35% (enzyme activity; inhibitor; 10 µM).
The remaining binding of `Cc1c[nH]c2nccc(Oc3c(F)cc(Nc4cc(Cl)nc(N)n4)cc3F)c12` is reported as 96% (cell-free assay; competition with immobilised ligand; 0.1 µM).
For `CCOc1cc(-c2nncn2C)ccc1Nc1ncc2cc(C)nc(NCC(C)(C)C)c2n1`, the inhibition was 31% (enzyme activity; inhibitor; FRET; 1 µM).
With `CC(=O)N1CCC(c2ccc(C(=O)NC3=NCCN3)cc2C(F)(F)F)CC1` the remaining binding was 99% (cell-free assay; competition with immobilised ligand; 1 µM).
`CNC(=O)c1cc(Oc2ccc(NC(=O)Nc3ccc(Cl)c(C(F)(F)F)c3)cc2)ccn1` gave a remaining signal of 95.7% (cell-free assay; 0.5 µM).
The remaining binding of `CC1=C(C#N)C(c2ccc3c(c2)c(NC(=O)c2ccccc2C)nn3C)C(C#N)=C(C)N1` is reported as 100% (cell-free assay; competition with immobilised ligand; 1 µM).
`CC(C)(C)c1nc(-c2cccc(NS(=O)(=O)c3c(F)cccc3F)c2F)c(-c2ccnc(N)n2)s1` has a remaining activity of 96% (enzyme activity; inhibitor; radiometric; 1 µM).
